Sampled rows, rich in hits. Any-hit rate of the full collection: about 4.6%.
WT yeast gro inh – growth inhibition of WT yeast, mitochondrial fusion screen; mitochondrial fusion phenotypic screen, WT strain; inhibition, % at 10 µM; actives 2.1% (n = 190,000); AID 1362; in the data active = inhibition above about 58%; tested in S. cerevisiae
Hck Nef HTS – blocks Nef-activated human Hck kinase; P08631; Recombinant Hck-YEEI plus Nef, Z-Lyte FRET kinase assay; inhibition, % at 20 µM; actives 0.68% (n = 220,000);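 active = Hck-Nef kinase inhibition above about 50%, limit read from the data; inactive = inhibition below that limit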
Target sequence (P08631 whole entry, looked up): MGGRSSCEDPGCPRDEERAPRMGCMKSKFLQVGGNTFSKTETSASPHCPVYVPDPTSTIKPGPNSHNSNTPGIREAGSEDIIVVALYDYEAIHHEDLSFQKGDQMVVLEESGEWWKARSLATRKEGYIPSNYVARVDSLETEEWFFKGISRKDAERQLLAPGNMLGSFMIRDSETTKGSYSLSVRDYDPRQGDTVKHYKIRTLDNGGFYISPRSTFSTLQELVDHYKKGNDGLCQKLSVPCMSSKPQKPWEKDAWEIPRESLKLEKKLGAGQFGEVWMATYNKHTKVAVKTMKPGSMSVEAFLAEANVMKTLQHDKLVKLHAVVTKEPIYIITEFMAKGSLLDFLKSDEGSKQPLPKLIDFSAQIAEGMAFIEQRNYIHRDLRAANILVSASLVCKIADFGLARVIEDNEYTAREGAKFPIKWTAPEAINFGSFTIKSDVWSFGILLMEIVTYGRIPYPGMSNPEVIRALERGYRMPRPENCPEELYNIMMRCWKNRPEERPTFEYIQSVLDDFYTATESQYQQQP
RAM inhibit – blocks the yeast RAM network. actives 1.8% (n = 190,000). inhibition, % at 50 µM. S. cerevisiae dse1pr::URA3 reporter, 5-FOA growth OD615, 2 d; analog-sensitive cbk1-as2 kinase mutant strain;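 active = inhibition above a set limit, 3 SD over mean compound inhibition, cut at about 8.4% in these data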;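 also: inhibition rescues growth on 5-FOA so higher OD means more RAM inhibition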
NCF1 inh – inhibitors of human p47phox binding; p47phox/p22phox peptide binding, fluorescence polarization, 2 h; P14598; inhibition, % at 24.7 µM; actives 0.53% (n = 220,000); AID 1274;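 active = inhibition above about 30%, limit read from the data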
Biofilm kill mix – mixture kills Candida albicans biofilm cells | C. albicans biofilm persisters + clotrimazole, fluorescence viability; primary screen in compound mixtures of four per well | inhibition, % at 7.6 µM | actives 0.02% (n = 120,000) | AID 1242;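 active = inhibition above 30.3% in the primary screen of four-compound pools, then above 30% when the compound was retested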;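 also: compounds exposed to preformed 24 h biofilms for 48 h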
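Incubation: 24 h biofilm formation, then 48 h compound exposure, 37 °C | Material: C. albicans biofilms | Buffer or medium: RPMI/MOPS medium, pH 7.0 | Measured by: 2-h Alamar Blue fluorescence, 535/590 nm excitation/emission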
Arbovirus inh – antivirals against arbovirus infection; arbovirus infection cell-based antiviral screen; inhibition, % at 10 µM; actives 0.37% (n = 200,000); AID 1251; in the data active = inhibition above about 30%
Hck-Nef confirm – confirmation of Hck-Nef kinase inhibitors. calls only at 10 µM. Recombinant Hck-YEEI:Nef, Z-Lyte FRET kinase assay. actives 28% (n = 1,300). shares compounds with Hck Nef HTS;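 active = average inhibition of at least 50%, with Z-scores no higher than 3 in both the phospho-tyrosine peptide and fluorescence counterscreens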
A number is an active result; - = inactive; . = no result shown; + = active, no number.

SMILES	WT yeast gro inh	Hck Nef HTS	RAM inhibit	NCF1 inh	Biofilm kill mix	Arbovirus inh	Hck-Nef confirm
OC(Cn1ccnc1)c1ccc(Cl)cc1Cl (centres undefined)	-	-	-	-	.	-	.
COc1ccc(-c2cc3ccccc3oc2=O)cc1NC(=S)NC(=O)c1ccc2c(c1)OCCO2	-	51	-	-	.	-	+
O=C(/C=C\c1ccco1)NC(=S)Nc1ccccc1O	.	58.7	.	-	-	.	-
Nc1c2c(=O)oc(-c3ccccc3)cc2nn1-c1ccccc1	-	67	-	-	.	-	-
CN(C(=O)COC(=O)CNC(=O)C12CC3CC(CC(C3)C1)C2)C1CCS(=O)(=O)C1 (centres undefined)	-	-	-	-	-	-	.
COC(=O)C1=CNC=C(C(=O)OC)C1c1ccc(Cl)cc1	-	-	-	-	.	-	.
CC(C)(C)C1CCC(=NOC(=O)c2ccc(F)cc2)CC1 (centres undefined)	98	-	-	-	-	-	.
COc1ccc(NC(=O)C(=O)N/N=C/c2cc(C)n(-c3cccc(Cl)c3Cl)c2C)c(OC)c1	-	-	-	-	.	32	.
O=C(CCc1ccc(O)cc1)N/N=C/c1coc2ccccc2c1=O	.	66.7	.	-	-	.	+
COc1cc(OC)c2c(-c3ccccc3)cc(=O)oc2c1C(CCN1CCN(c2ccccc2)CC1)c1ccc(N(C)C)cc1 (centres undefined)	.	-	.	-	-	.	.
Cc1ccc(C(=O)Nn2cnc3scc(-c4cccs4)c3c2=O)c(O)c1	-	-	-	-	.	-	.
CCC12CN3CC(CC)(CN(C1)C3c1ccc([N+](=O)[O-])o1)C2=O (centres undefined)	-	50.1	-	-	-	-	-
CCOC(=O)NN1C(=O)c2ccccc2NC1c1ccc(OC)cc1OC (centres undefined)	-	-	-	-	-	-	.
CC1=NOC(=O)/C1=C/c1ccc(N(C)C)cc1	-	-	-	180.7	.	-	.
COc1ccc(N(CC(=O)NC2CCCCC2)C(=O)CNC(=O)c2ccco2)cc1OC	-	-	-	-	-	-	.
CC1=C(C#N)C(=O)NC(=O)/C1=C\c1ccc(-c2cc(C)c(C)cc2[N+](=O)[O-])o1	-	90.8	-	-	-	33.7	+
COc1ccc(C2CC(=O)C=C(NNS(=O)(=O)c3ccc(C)cc3)C2)cc1 (centres undefined)	-	-	-	-	-	-	.
COc1cc(/C=C/c2sc3ccccc3[n+]2CCCS(=O)(=O)[O-])ccc1O	-	65.3	-	-	-	-	-
S=C(NCCCN1CCOCC1)Nc1cccc(-c2nnc3n2CCCCC3)c1	-	-	-	-	-	-	.
Cc1cccc(C)c1NC(=O)CN1C(=O)N(C)Cc2ccccc21	-	-	-	-	-	-	.
c1ccc(COc2ccc(-c3csnn3)cc2)cc1	-	-	-	-	.	-	.
Clc1ccc(C2=NN(c3ccccc3)C(c3ccco3)C2)cc1 (centres undefined)	.	60.2	.	-	-	.	-
CCCCCCNC(=O)C(C#N)c1nc2ccccc2nc1N1CCCC1 (centres undefined)	-	-	-	-	.	-	.
Cc1cc(Nc2ccccc2)n(-c2ccccc2)n1	-	-	-	-	.	-	.
COc1ccc(NC(=O)C2CC(=O)OC23CCOC(C)(C)C3)cc1 (centres undefined)	-	-	-	-	.	-	.
SMILES	WT yeast gro inh	Hck Nef HTS	RAM inhibit	NCF1 inh	Biofilm kill mix	Arbovirus inh	Hck-Nef confirm
CCOC(=O)C1CCCN(C(=O)Nc2cccc(Cl)c2)C1 (centres undefined)	-	-	-	-	.	-	.
COc1ccc(C2CC(c3cccs3)=NN2c2ccc(C=O)cc2)cc1 (centres undefined)	-	53.9	-	-	-	-	-
c1ccc(-c2nc(-n3nc4ccccc4n3)nc3ccccc23)cc1	-	-	-	-	.	-	.
CCOC(=O)c1sc(=S)n(CC)c1NC(=O)c1ccccc1	.	-	.	-	-	.	.
COc1ccc(-n2c(N)c(C(=O)NCC3CCCO3)c3nc4ccccc4nc32)c(OC)c1 (centres undefined)	-	75.2	-	-	.	-	.
Cn1c(=O)c2c(-c3ccccc3)n(C3CCCCC3)cc2n(C)c1=O	-	-	-	57	.	-	.
N#Cc1c2nc3ccccc3nc2n2cc(NC(=O)c3ccc(F)cc3)ccc12	-	72.2	9.8	55.0	-	-	-
CC(=O)OCC1=C(C(=O)O)N2C(=O)C(NC(=O)c3ccc(COc4ccc(Cl)cc4)o3)C2SC1 (centres undefined)	-	64	-	-	-	-	-
O=C(CSc1ncnc2c1oc1ccccc12)Nc1nccs1	-	79	-	-	-	-	-
COc1ccc(N2CCN(c3oc(COc4ccc(Cl)cc4Cl)nc3C#N)CC2)cc1	-	-	-	-	.	-	.
CCn1c(=O)c(C(=O)Nc2ncccc2C)c(O)c2ccccc21	59	-	-	-	-	-	.
N#Cc1nc(COc2ccccc2)oc1NCCN1CCOCC1	-	-	-	-	.	-	.
S=C(NCc1ccccc1)Nc1ccc(Cl)cc1	-	-	-	-	-	-	.
O=C(CSc1cccc[n+]1[O-])Nc1cc([N+](=O)[O-])ccc1Cl	-	-	-	-	-	-	.
S=c1[nH]nc(-c2cc(-c3ccccc3)n[nH]2)n1/N=C/C=C/c1ccco1	.	71.3	.	-	-	.	-
Cc1ccc(N2C(=O)C3CCC(C)(C2=O)C3(C)C)cc1C (centres undefined)	-	-	-	-	-	-	.
CC(=O)Nc1ccc(N=Cc2c(O)c(C(=O)Nc3ccccc3)cc3ccccc23)cc1	-	68.9	-	-	-	-	-
Cc1ccc(NCC(=O)N/N=C/c2cccc(Oc3ccccc3)c2)cc1	-	-	10	-	-	-	.
CN(CCC#N)C(=S)NC(=O)c1ccc(S(=O)(=O)N2CCOCC2)cc1	-	-	-	-	-	-	.
Fc1ccccc1Oc1nc(-c2ccncc2)nc2ccccc12	.	-	.	-	-	.	.
Cc1ccccc1Nc1nc(N)nc(CSc2nc3ccccc3s2)n1	-	-	-	-	-	-	.
O=C(CN1C(=O)COc2ccccc21)NCc1ccc(C(=O)O)cc1	-	-	-	-	.	-	.
CC(=O)Oc1ccc2c(C)cc(=O)oc2c1	-	86.0	-	-	.	-	-
CCOC(=O)Cn1cncc1-c1ccc([N+](=O)[O-])cc1	-	-	-	-	-	-	.
O=c1c(-c2c(O)cc(O)c3c(=O)cc(-c4ccc(O)cc4)oc23)c(-c2ccc(O)cc2)oc2cc(O)cc(O)c12	.	66	.	-	-	.	-
SMILES	WT yeast gro inh	Hck Nef HTS	RAM inhibit	NCF1 inh	Biofilm kill mix	Arbovirus inh	Hck-Nef confirm
COc1cc(/C=C/C(=O)OCC(=O)Nc2ccc(C)cc2[N+](=O)[O-])ccc1O	-	59.9	-	-	-	-	-
O=C(c1ccco1)N1CCN(c2ncnc3c2nnn3Cc2ccccc2Cl)CC1	-	-	-	-	-	-	.
CC(=O)C(=Nc1ccccc1Cl)NNc1ccc(Cl)cc1	60	-	-	-	-	-	.
CCN(CCO)c1nc(SC)nc2c1sc1nc(-c3ccco3)c3c(c12)CCC3	-	68	-	-	.	-	-
CCOc1ccc(N2C(=O)S/C(=C\c3ccc(O)c(OC)c3)C2=O)cc1	.	-	.	-	-	.	.
CCN(c1ccccc1)S(=O)(=O)c1cc(C(=O)OC(C)C(=O)Nc2ccc3c(c2)OCCO3)ccc1C (centres undefined)	-	-	-	-	-	-	.

Bioassay records as filed in PubChem BioAssay.
